Measured values reported in ChEMBL document CHEMBL4406820, “Novel reverse thia-analogs of fosmidomycin: Synthesis and antiplasmodial activity” (Eur J Med Chem, 2019).

What was measured:
[1] = biological target: T1, 1-deoxy-D-xylulose 5-phosphate reductoisomerase, apicoplastic (Plasmodium falciparum (isolate 3D7), UniProt Q8IKG4); test: Inhibition of recombinant Plasmodium falciparum IspC expressed in Escherichia coli using 1-deoxy-D-xylulose 5-phosphate as substrate by photometric assay
T1 sequence (Q8IKG4 whole entry): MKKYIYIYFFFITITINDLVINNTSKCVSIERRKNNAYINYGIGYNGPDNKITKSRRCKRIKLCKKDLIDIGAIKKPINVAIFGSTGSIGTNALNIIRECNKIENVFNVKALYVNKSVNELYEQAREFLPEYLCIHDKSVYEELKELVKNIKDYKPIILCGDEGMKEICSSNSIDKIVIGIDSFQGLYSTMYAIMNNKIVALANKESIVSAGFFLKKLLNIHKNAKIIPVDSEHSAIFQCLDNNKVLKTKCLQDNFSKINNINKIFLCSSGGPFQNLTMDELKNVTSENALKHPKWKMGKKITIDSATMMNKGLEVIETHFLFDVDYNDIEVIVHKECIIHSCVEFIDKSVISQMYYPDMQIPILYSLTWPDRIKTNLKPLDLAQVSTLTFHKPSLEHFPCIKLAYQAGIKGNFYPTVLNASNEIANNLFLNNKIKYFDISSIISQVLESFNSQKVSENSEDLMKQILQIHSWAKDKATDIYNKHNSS
Method in brief: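 P. falciparum IspC expressed in E. coli. Reaction mix: 100 mM Tris-HCl pH 7.6, 5 mM MnCl2, 5 mM DTT, 0.5 mM NADPH, 0.02 U enzyme. Inhibitor tested as a 1:3 series from 200 to 0.003 µM. Started with 0.5 mM DXP; read at 340 nm, room temperature. IC50 calculated from at least eight data points; generally two to three independent determinations.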

[2] = biological target: T2, 1-deoxy-D-xylulose 5-phosphate reductoisomerase (Escherichia coli, UniProt W8T2T2); test: Inhibition of recombinant Escherichia coli IspC expressed in Escherichia coli M15 using 1-deoxy-D-xylulose 5-phosphate as substrate by photometric assay
T2 sequence (W8T2T2 whole entry): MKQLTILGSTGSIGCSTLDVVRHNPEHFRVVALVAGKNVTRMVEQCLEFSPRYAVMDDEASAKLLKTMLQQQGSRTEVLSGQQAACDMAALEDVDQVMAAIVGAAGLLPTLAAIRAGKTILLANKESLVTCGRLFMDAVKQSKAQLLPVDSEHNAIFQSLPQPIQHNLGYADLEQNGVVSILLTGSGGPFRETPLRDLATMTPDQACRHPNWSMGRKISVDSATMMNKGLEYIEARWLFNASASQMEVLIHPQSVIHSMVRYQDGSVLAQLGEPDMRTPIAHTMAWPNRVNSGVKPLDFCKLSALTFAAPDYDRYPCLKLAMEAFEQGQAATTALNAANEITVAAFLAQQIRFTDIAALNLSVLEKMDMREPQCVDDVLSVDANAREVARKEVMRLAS
Method in brief: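 E. coli IspC, His-tagged, expressed in E. coli M15 pREP4 (IPTG 1 mM, 36 h at 20 °C) and purified by Ni2+-chelate chromatography to about 95% purity. Reaction mix: 100 mM Tris-HCl pH 7.6, 5 mM MnCl2, 5 mM DTT, 0.5 mM NADPH, 0.02 U enzyme. Inhibitor tested as a 1:3 series from 200 to 0.003 µM. Started with 0.5 mM DXP; NADPH consumption read at 340 nm, room temperature. IC50 fitted from at least eight points.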

[3] = biological target: T3, 1-deoxy-D-xylulose 5-phosphate reductoisomerase (Mycobacterium tuberculosis, UniProt P9WNS1); test: Inhibition of recombinant Mycobacterium tuberculosis IspC expressed in Escherichia coli M15 using 1-deoxy-D-xylulose 5-phosphate as substrate by photometric assay
T3 sequence (P9WNS1 whole entry): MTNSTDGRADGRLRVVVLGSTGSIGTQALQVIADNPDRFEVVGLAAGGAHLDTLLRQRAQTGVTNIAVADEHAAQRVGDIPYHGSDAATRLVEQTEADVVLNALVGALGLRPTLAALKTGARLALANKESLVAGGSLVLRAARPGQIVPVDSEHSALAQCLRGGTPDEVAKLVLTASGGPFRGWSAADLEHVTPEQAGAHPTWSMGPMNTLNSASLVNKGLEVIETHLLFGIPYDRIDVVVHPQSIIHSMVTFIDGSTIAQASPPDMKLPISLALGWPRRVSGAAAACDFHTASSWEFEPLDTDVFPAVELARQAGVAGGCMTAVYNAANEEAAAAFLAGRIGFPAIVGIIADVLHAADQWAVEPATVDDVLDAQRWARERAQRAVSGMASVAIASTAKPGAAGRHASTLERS

Plasmodium falciparum [4] = test: Antimalarial activity against asexual blood stages of Plasmodium falciparum 3D7 infected in human erythrocytes incubated for 3 days by ELISA; type: functional, organism-based; details: 3D7, 72 h
Method in brief: (§1)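 Asexual blood-stage P. falciparum cultured in human erythrocytes; growth measured by HRP2 double-site sandwich ELISA. IC50 values are the mean of two independent double determinations.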

HeLa = test: Cytotoxicity against human HeLa cells assessed as reduction in cell viability incubated for 24 hrs by neutral red assay; type: cell-based
Method in brief: (§2)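 Cytotoxicity on HeLa monolayers quantified spectrophotometrically, given as the mean of two independent double determinations. SI is HeLa IC50 divided by the P. falciparum 3D7 IC50.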

Acinetobacter baumannii [5] = test: Antimicrobial activity against Acinetobacter baumannii ATCC BAA747 incubated for 18 hrs by microbroth dilution assay; type: functional; details: ATCC BAA747, 18 h
Acinetobacter baumannii [6] = test: Antimicrobial activity against Acinetobacter baumannii ATCC BAA 1605 incubated for 18 hrs by microbroth dilution assay; type: functional; details: ATCC BAA 1605, 18 h
Escherichia coli [7] = test: Antimicrobial activity against Escherichia coli ATCC 25922 incubated for 18 hrs by microbroth dilution assay; type: functional; details: ATCC 25922, 18 h
Escherichia coli [8] = test: Antimicrobial activity against Escherichia coli ATCC BAA 2469 incubated for 18 hrs by microbroth dilution assay; type: functional; details: ATCC BAA 2469, 18 h
Klebsiella pneumoniae [9] = test: Antimicrobial activity against Klebsiella pneumoniae ATCC 13883 incubated for 18 hrs by microbroth dilution assay; type: functional; details: ATCC 13883, 18 h
Klebsiella pneumoniae [10] = test: Antimicrobial activity against Klebsiella pneumoniae ATCC 700603 incubated for 18 hrs by microbroth dilution assay; type: functional; details: ATCC 700603, 18 h
Pseudomonas aeruginosa = test: Antimicrobial activity against Pseudomonas aeruginosa ATCC 27853 incubated for 18 hrs by microbroth dilution assay; type: functional; details: ATCC 27853, 18 h
[11] = system: Mycobacterium tuberculosis; test: Antimycobacterial activity against Mycobacterium tuberculosis H37Rv incubated for 5 days by resazurin dye based assay; type: functional; details: 120 h
Plasmodium falciparum [12] = test: Antimalarial activity against asexual blood stages of Plasmodium falciparum Dd2 infected in human erythrocytes incubated for 3 days by ELISA; type: functional, organism-based; details: Dd2, 72 h; method in brief: as §1
[13] = Selectivity index, ratio of IC50 for human HeLa cells to IC50 for Plasmodium falciparum 3D7; type: toxicity; details: read-out: Ratio IC50; method in brief: as §2

| Structure (SMILES) | IC50 [1] | IC50 [2] | IC50 [3] | IC50 (Plasmodium falciparum [4]) | IC50 (HeLa) | MIC (Acinetobacter baumannii [5]) | MIC (Acinetobacter baumannii [6]) | MIC (Escherichia coli [7]) | MIC (Escherichia coli [8]) | MIC (Klebsiella pneumoniae [9]) | MIC (Klebsiella pneumoniae [10]) | MIC (Pseudomonas aeruginosa) | MIC [11] | IC50 (Plasmodium falciparum [12]) | selectivity ratio [13] |
| --- | --- | --- | --- | --- | --- | --- | --- | --- | --- | --- | --- | --- | --- | --- | --- |
| COc1cc(OC)cc(C(P(=O)(O)O)S(=O)(=O)CC(=O)NO)c1 (stereo not drawn) | 0.22 µM | 4.5 µM | 194 µM | 2.7 µM | > 500 µM | > 100 µM | > 100 µM | > 100 µM | > 100 µM | > 100 µM | > 100 µM | > 100 µM | > 100 µM | – | – |
| CN(O)C(=O)CS(=O)(=O)C(c1ccccc1)P(=O)(O)O (stereo not drawn) | 7.6 µM | 36 µM | 115 µM | > 100 µM | – | – | – | – | – | – | – | – | – | – | – |
| COc1cc(OC)cc(C(P(=O)(O)O)S(=O)(=O)CC(=O)N(C)O)c1 (stereo not drawn) | 3.7 µM | 80 µM | > 1000 µM | > 100 µM | > 1000 µM | – | – | – | – | – | – | – | – | – | – |
| CN(O)C(=O)CS(=O)(=O)C(c1cc(F)cc(F)c1)P(=O)(O)O (stereo not drawn) | 5.5 µM | 4.3 µM | 44 µM | 19 µM | > 1000 µM | > 100 µM | > 100 µM | > 100 µM | > 100 µM | > 100 µM | > 100 µM | > 100 µM | > 100 µM | – | – |
| Cc1ccc(C(P(=O)(O)O)S(=O)(=O)CC(=O)N(C)O)cc1 (stereo not drawn) | 8.5 µM | 36 µM | 143 µM | > 100 µM | > 50 µM | > 100 µM | > 100 µM | > 100 µM | > 100 µM | > 100 µM | > 100 µM | > 100 µM | > 100 µM | – | – |
| CN(O)C(=O)CS(=O)(=O)C(c1ccc(Cl)c(Cl)c1)P(=O)(O)O (stereo not drawn) | 1 µM | 11 µM | 21 µM | > 100 µM | > 1000 µM | > 100 µM | > 100 µM | > 100 µM | > 100 µM | > 100 µM | > 100 µM | > 100 µM | > 100 µM | – | – |
| CN(O)C(=O)CS(=O)(=O)C(c1cccc2ccccc12)P(=O)(O)O (stereo not drawn) | 823 µM | 15 µM | 621 µM | > 100 µM | > 1000 µM | > 100 µM | > 100 µM | > 100 µM | > 100 µM | > 100 µM | > 100 µM | > 100 µM | > 100 µM | – | – |
| Cc1ccc(C(P(=O)(O)O)S(=O)(=O)CC(=O)NO)cc1 (stereo not drawn) | 65 µM | 64 µM | > 1000 µM | > 100 µM | – | – | – | – | – | – | – | – | – | – | – |
| CN(O)C(=O)CSC(c1ccc(Cl)c(Cl)c1)P(=O)(O)O (racemic) | – | – | – | – | – | > 100 µM | > 100 µM | > 100 µM | > 100 µM | > 100 µM | > 100 µM | > 100 µM | > 100 µM | – | – |
| CN(O)C(=O)CSC(c1cccc2ccccc12)P(=O)(O)O (racemic) | – | – | – | – | – | > 100 µM | > 100 µM | > 100 µM | > 100 µM | > 100 µM | > 100 µM | > 100 µM | > 100 µM | – | – |
| Cc1ccc(C(SCC(=O)N(C)O)P(=O)(O)O)cc1 (racemic) | – | – | – | – | – | > 100 µM | > 100 µM | > 100 µM | > 100 µM | > 100 µM | > 100 µM | > 100 µM | > 100 µM | – | – |
| Cc1ccc(C(SCC(=O)NO)P(=O)(O)O)cc1 (racemic) | 0.032 µM | 0.29 µM | 8.2 µM | 6.5 µM | > 1000 µM | > 100 µM | > 100 µM | > 100 µM | > 100 µM | > 100 µM | > 100 µM | > 100 µM | > 100 µM | 8 µM | > 150 |
| COc1cc(OC)cc(C(SCC(=O)NO)P(=O)(O)O)c1 (racemic) | 0.024 µM | 0.68 µM | 44 µM | 0.33 µM | > 1000 µM | > 100 µM | > 100 µM | > 100 µM | > 100 µM | > 100 µM | > 100 µM | > 100 µM | > 100 µM | 0.27 µM | > 3000 |
| O=C(CSC(c1cc(F)cc(F)c1)P(=O)(O)O)NO (racemic) | 0.011 µM | 0.013 µM | 0.32 µM | 1.2 µM | > 1000 µM | > 100 µM | > 100 µM | > 100 µM | > 100 µM | > 100 µM | > 100 µM | > 100 µM | > 100 µM | 0.87 µM | > 810 |
| CN(O)C(=O)CSC(c1cc(F)cc(F)c1)P(=O)(O)O (racemic) | 0.013 µM | 0.018 µM | 0.11 µM | 0.15 µM | > 1000 µM | > 100 µM | > 100 µM | > 100 µM | > 100 µM | > 100 µM | > 100 µM | > 100 µM | > 100 µM | 0.13 µM | > 6700 |
| COc1cc(OC)cc(C(SCC(=O)N(C)O)P(=O)(O)O)c1 (racemic) | 0.02 µM | 0.16 µM | 4.4 µM | 0.16 µM | > 1000 µM | > 100 µM | > 100 µM | > 100 µM | > 100 µM | > 100 µM | > 100 µM | > 100 µM | > 100 µM | 0.18 µM | > 6400 |
| O=CN(O)CCCP(=O)(O)O [FOSMIDOMYCIN SODIUM] | – | 0.22 µM | – | – | – | – | – | – | – | – | – | – | – | – | – |
